Results of several laboratories.
Each line is one published result; the experiments were not run side by side.

SMILES	host	matrix	route	dose	notes	half-life [min]
O=[N+]([O-])c1ccc(-c2ccc(O)cc2)c2cccnc12	male CD-1 mouse	plasma	intravenous	1 mg/kg		7.56
C=CS(=O)(=O)c1ccc(Nc2nc(OCC3CCCCC3)c3nc[nH]c3n2)cc1	male BALB/c mouse	plasma	intravenous	20 mg/kg	single dose	316
COc1cc(C(=O)OCCCN2CCCN(CCCOC(=O)c3cc(OC)c(OC)c(OC)c3)CC2)cc(OC)c1OC	male CD-1 mouse	brain	subcutaneous			50.4
O=C1CC[C@H](N2Cc3c(ccc4c3OCC43CCN(C[C@@H]4CCC5(CCN(c6ccc([C@@H]7c8ccc(O)cc8CC[C@@H]7c7ccccc7)cc6)CC5)OC4)CC3)C2=O)C(=O)N1	mouse	plasma	oral	3 mg/kg		~780
CC(=O)O[C@@]12CO[C@@H]1C[C@H](O)[C@@]1(C)C(=O)[C@H](O)C3=C(C)[C@@H](OC(=O)[C@H](O)[C@@H](NC(=O)OC(C)(C)C)c4ccccc4)C[C@@](O)([C@@H](OC(=O)c4ccccc4)[C@H]21)C3(C)C	male Kunming mouse	lung	oral	20 mg/kg		36
CC1=NN(/C(=N/c2nnc(C)s2)Nc2ccc(C)c(C)c2)C(c2cc(F)c(F)c(F)c2)S1 (stereo not shown)	male CD-1 mouse	plasma	oral	30 mg/kg		131
CC(C(=O)Nc1c(F)cccc1F)N1CCN(c2ccccc2)CC1 (stereo not shown)	female C57BL/6 mouse	plasma	intraperitoneal	10 mg/kg		~33
CC(C)(C)OC(=O)NNc1nc2nonc2nc1Nc1ccccc1F	male C57BL/6 mouse	plasma	oral	10 mg/kg		15 to 27
Nc1ncn([C@H]2C[C@H](O)[C@@H](CO)O2)c(=O)n1	female C57BL/6 mouse	plasma	intravenous	0.4 mg/kg		46.2
CCOc1ccc(N(C)S(=O)(=O)c2cc(Cl)sc2C(=O)Nc2cc(Cl)cc(C(=O)O)c2)cc1OC	male C57BL/6 mouse	plasma	intraperitoneal	10 mg/kg		28.1
CN1CCN(C(=O)[C@H](CCCN[C@@H]2C[C@H]2c2ccc(F)cc2)NC(=O)c2ccc(-n3ccnn3)cc2)CC1	CD-1 mouse	plasma	intravenous	3 mg/kg		340
CCN1CCN(Cc2ccc(NC(=O)c3ccc(C)c(NC(=O)c4cncc(-c5cccs5)c4)c3)cc2C(F)(F)F)CC1	mouse	plasma	intraperitoneal	15 mg/kg	single dose	145
COc1cc2c(NC3CCN(CCCC(=O)NCCCCCCCCCCCC(=O)N[C@H](C(=O)N4C[C@H](O)C[C@H]4C(=O)NCc4ccc(-c5scnc5C)cc4)C(C)(C)C)CC3)nc(N3CCC(F)(F)CC3)nc2cc1OCCCN1CCCC1	male C57BL/6 mouse	plasma	intraperitoneal	50 mg/kg	single dose	90
